Screening data from PubChem BioAssay.
IMP-1 inh: inhibitors of Pseudomonas aeruginosa IMP-1 metallo-beta-lactamase; inhibition, % at 5.6 µM; purified IMP-1, nitrocefin hydrolysis, epi-absorbance fluorescence; actives 0.45% (n = 290,000);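 active = inhibition above the mean plus 3 SD of all compounds in the same screening run, cut at about 4.5% in these data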;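 also: 0% = IMP-1 with DMSO and 100% = DMSO wells lacking enzyme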
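Material – recombinant IMP-1 enzyme, purified · Amount – IMP-1 0.2 nM before substrate addition · Medium – HEPES buffer pH 7.1 with ZnSO4 and Brij 35 · Timing – 25 °C, 15 min preincubation, 25 min reaction · Measured by – plate fluorescence quenching by hydrolysis product, ex 480/em 530 nm · Read-out – percent enzyme inhibition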
VIM-2 inh: blocks Pseudomonas aeruginosa VIM-2 metallo-beta-lactamase; purified VIM-2, nitrocefin hydrolysis, epi-absorbance fluorescence; inhibition, % at 5.6 µM; actives 0.89% (n = 290,000);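 active = inhibition above the mean of all tested compounds plus 3 SD, cutoff set per screening run, cut at about 7.5% in these data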;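 also: red hydrolysis product quenches plate fluorescence so inhibitors raise well fluorescence; 0% = enzyme with DMSO and 100% = DMSO without enzyme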
DNA FID counter-1: fluorescent intercalator displacement, NS3 helicase counter-screen. DNA fluorescent intercalator displacement, fluorescence. inhibition, % at 7.9 µM. actives 0.17% (n = 290,000). AID 1845;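 also: 0% = vehicle and 100% = reference compound; higher means more ethidium bromide displaced from hairpin DNA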
HCV NS3 hel inh: blocks Hepatitis C virus NS3 helicase unwinding; NS3 helicase DNA unwinding, Cy5 molecular beacon fluorescence; inhibition, % at 10.9 µM; actives 0.56% (n = 290,000);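 active = inhibition above the mean of all tested compounds plus 3 SD, set per campaign, cut at about 35% in these data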;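 also: 0% = DMSO wells and 100% = thioflavine S control wells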
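System: Hepatitis C virus NS3 helicase domain fragment enzyme | Reagent: Annealed dual-labelled DNA beacon duplex, ATP-started | Compound dosing: 10.9 µM single point, 0.8% DMSO | Incubation: 1 h reaction at 25 °C, ATP-initiated | Technique: Cy5 fluorescence | Evaluation: Percent inhibition from t60/t0 fluorescence ratio | Benchmarks: Low DMSO, high thioflavine S at 110 µM | Replication: Singlicate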
NS3 hel confirm: HCV NS3 helicase inhibition, confirmation assay; shares compounds with HCV NS3 hel inh; NS3 helicase DNA unwinding, Cy5 molecular beacon fluorescence; inhibition, % at 10.9 µM; actives 31% (n = 1,600);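 active = inhibition above the mean of all tested compounds plus 3 SD, cutoff set per campaign, cut at about 36% in these data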
DNA FID counter-2: displaces DNA intercalator in HCV helicase counter-screen; shares compounds with HCV NS3 hel inh; actives 4% (n = 1,600); DNA fluorescent intercalator displacement, fluorescence; inhibition, % at 7.9 µM;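 also: 0% = vehicle and 100% = reference compound; higher means more displacement of ethidium bromide from the DNA hairpin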
DNA FID DR: counter-screen for HCV NS3 helicase inhibitors: DNA intercalator displacement dose response; fluorescent intercalator displacement from DNA, fluorescence; 120 tested, under 10 active; IC50, µM; AID 2172; shares compounds with HCV NS3 hel inh; call rule not given here
* = called active by the depositor. In the library only some 1.9% were active in any assay of this set; here they are far more common. Rule as the data show it, unless noted: active = inhibition above about 37%; inactive = the rest.

Screening Cc1ccc(NC(=S)N2CCC(N(C)CC3CCCO3)CC2)cc1 (configuration not stated) returned IMP-1 inh -2.7, VIM-2 inh -1.7, DNA FID counter-1 -0.4 and HCV NS3 hel inh 1.2.
Screening CCOC(=O)C(CC)(CCC(=O)OC)c1csc(Nc2ccccc2O)n1 (configuration not stated) returned IMP-1 inh -4.4, VIM-2 inh 4.0, DNA FID counter-1 -39.5, HCV NS3 hel inh 39.6*, NS3 hel confirm 3.6 and DNA FID counter-2 -23.4.
Screening O=C(N/N=C/c1cc(Br)ccc1O)Nc1ccccc1 returned IMP-1 inh -2.2, VIM-2 inh 0.0, DNA FID counter-1 5.6 and HCV NS3 hel inh -1.6.
O=[N+]([O-])c1cc([N+](=O)[O-])c2cc3ccccc3nc2c1 was read as IMP-1 inh -1.9, VIM-2 inh 2.5, DNA FID counter-1 9.1, HCV NS3 hel inh 36.2*, NS3 hel confirm -5.1 and DNA FID counter-2 31.1.
`Cc1cc(C)c2nc(C)cc(Nc3ccc(C(=O)N4CCOCC4)cc3)c2c1` gave IMP-1 inh -3.1, VIM-2 inh 3.1, DNA FID counter-1 0.8 and HCV NS3 hel inh 5.7.
Screening Cc1ccc(C2=NC(=O)/C(=C/c3cc(O)c(O)c(Br)c3)S2)cc1 returned IMP-1 inh 3.4, VIM-2 inh -0.7, DNA FID counter-1 -6.1, HCV NS3 hel inh 53.0*, NS3 hel confirm -17.4 and DNA FID counter-2 6.3.
Screening COc1ccc(N2C(=O)N[C@@H](Cc3ccccc3)C2=O)cc1OC returned IMP-1 inh -2.9, VIM-2 inh -3.2, DNA FID counter-1 -5.6 and HCV NS3 hel inh 11.5.
`COc1ccc(CCNC(=O)c2ccc3nc(-c4ccco4)c(-c4ccco4)nc3c2)cc1OC` gave IMP-1 inh 1.2, VIM-2 inh -3.0, DNA FID counter-1 -21.4, HCV NS3 hel inh 51.6*, NS3 hel confirm 41.3* and DNA FID counter-2 -7.9.
`COc1ccccc1N1CCN(C(=O)CN(C)S(=O)(=O)c2ccc3c(c2)c(=O)n(C)c(=O)n3C)CC1` gave IMP-1 inh -1.5, VIM-2 inh 1.3, DNA FID counter-1 -34.2 and HCV NS3 hel inh 0.5.
For COC(=O)c1ccc2c(c1)NC(=O)c1ccccc1S2 the results were IMP-1 inh -2.4, VIM-2 inh -2.1, DNA FID counter-1 -19.4 and HCV NS3 hel inh 8.1.
Screening C=CCC1C=C(C)CC(CC=C)N1 (configuration not stated) returned IMP-1 inh -0.2, VIM-2 inh -0.7, DNA FID counter-1 -5.8 and HCV NS3 hel inh -4.8.
For O=C(COC(=O)/C=C/c1ccco1)Nc1ncc(C(F)(F)F)cc1Cl the results were IMP-1 inh -1.4, VIM-2 inh -2.2, DNA FID counter-1 -20.8, HCV NS3 hel inh 54.8*, NS3 hel confirm 7.3 and DNA FID counter-2 -18.3.
Cc1c(C(=O)N2CCC(C)CC2)sc2ncnc(N(C)c3ccccc3)c12 was read as IMP-1 inh -1.9, VIM-2 inh 0.7, DNA FID counter-1 -31.8 and HCV NS3 hel inh -5.8.
Screening CC(=O)Nc1ccc(NC(=O)CC2Nc3cccc4cccc(c34)NC2=O)cc1 (configuration not stated) returned IMP-1 inh -1.7, VIM-2 inh 0.4, DNA FID counter-1 -20.1, HCV NS3 hel inh 46.4*, NS3 hel confirm -1.5 and DNA FID counter-2 1.5.
For CCOC(=O)N1CCN(C(=O)c2cc3c(=O)[nH]c4ccccc4c3s2)CC1 the results were IMP-1 inh -3.2, VIM-2 inh -1.8, DNA FID counter-1 -12.9 and HCV NS3 hel inh -4.3.
S=c1[nH]nc(-c2ccco2)n1/N=C/c1cccc(Cl)c1Cl was read as IMP-1 inh -2.3, VIM-2 inh -0.6, DNA FID counter-1 -6.5, HCV NS3 hel inh 44.4*, NS3 hel confirm 9.2 and DNA FID counter-2 -3.2.
CSC[C@@H]1NC(=S)N(c2ccc(C)cc2)C1=O was read as IMP-1 inh -1.5, VIM-2 inh -4.1, DNA FID counter-1 -12.8, HCV NS3 hel inh 36.4*, NS3 hel confirm -12.0 and DNA FID counter-2 16.9.
COc1ccc(CNC(=O)CSc2nc3cccnc3s2)cc1 was read as IMP-1 inh -2.2, VIM-2 inh -1.2, DNA FID counter-1 -2.5 and HCV NS3 hel inh 0.3.
Cc1ccc(C)c2[nH]c(=O)c(C(c3nnnn3CCc3ccccc3)N3CCOCC3)cc12 (configuration not stated) was read as IMP-1 inh -3.3, VIM-2 inh -1.7, DNA FID counter-1 -20.1 and HCV NS3 hel inh 5.8.
Screening COc1ccc(N2Cc3ccc(C(=O)N/N=C\c4ccc(O)cc4O)cc3C2)cc1 returned IMP-1 inh -3.8, VIM-2 inh -1.7, DNA FID counter-1 -23.5, HCV NS3 hel inh 39.8*, NS3 hel confirm 30.5 and DNA FID counter-2 -7.8.
`COc1ccc(OC)c(-c2c3cc(O)c(=O)cc-3oc3cc(O)c(O)cc23)c1` gave IMP-1 inh 4.7*, VIM-2 inh 0.6, DNA FID counter-1 -10.4, HCV NS3 hel inh 43.9*, NS3 hel confirm 86.7* and DNA FID counter-2 inactive.
CCN(CC)CCCC(C)NC(=O)c1cccc(S(=O)(=O)N2CCc3ccccc32)c1 (configuration not stated) was read as IMP-1 inh -2.6, VIM-2 inh -1.6, DNA FID counter-1 12.0 and HCV NS3 hel inh -8.1.
Screening COCCOC(=O)c1c(C)nc(SCC(=O)Nc2ccc(OC)cc2)c(C#N)c1-c1ccco1 returned IMP-1 inh -1.2, VIM-2 inh -1.0, DNA FID counter-1 -7.1 and HCV NS3 hel inh -4.8.
For O=C(O)C1Nc2ccc(Br)cc2C2C=CCC12 (configuration not stated) the results were IMP-1 inh -3.2, VIM-2 inh -0.5, DNA FID counter-1 -12.3, HCV NS3 hel inh 42.7*, NS3 hel confirm 88.2* and DNA FID counter-2 -3.8.
For N#Cc1c(NCCCO)nc(-c2ccco2)c2c1CCCC2 the results were IMP-1 inh -1.2, VIM-2 inh 0.8, DNA FID counter-1 -22.7 and HCV NS3 hel inh 6.1.
For O=C(CCN1C(=O)/C(=C/c2ccccc2)SC1=S)NC1CCS(=O)(=O)C1 (configuration not stated) the results were IMP-1 inh -0.4, VIM-2 inh 0.1, DNA FID counter-1 -29.1 and HCV NS3 hel inh 2.8.
Screening CSC1=NSC2=NC(=O)/C(=C/c3coc4ccccc4c3=O)C(=N)N12 returned IMP-1 inh 0.3, VIM-2 inh -0.2, DNA FID counter-1 -3.5 and HCV NS3 hel inh 12.7.
`CC1(C)Oc2cc(N)c([N+](=O)[O-])cc2O1` gave IMP-1 inh 4.0, VIM-2 inh -3.0, DNA FID counter-1 1.1, HCV NS3 hel inh 53.6*, NS3 hel confirm -12.9 and DNA FID counter-2 3.9.
